Experimental data: ChEMBL document CHEMBL1157510, “Bioactive cembrane diterpenoids of Anisomeles indica” (J Nat Prod, 2008)
pIC50: −log10 of the molar value. The source made the active and inactive calls. The rule behind the calls is not given here.

Key:
HepG2 = test: Cytotoxicity against human HepG2 cells after 3 days by MTT assay; type: functional, cell-based; settings: for pIC50: HepG2, 72 h
Method in brief: (§1)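 Freshly trypsinized cells were seeded at 5000-10 000 per well, and compounds were added from DMSO stocks. After 3 days of culture, attached cells were given MTT (0.5 mg/mL, 1 h) and then solubilized in DMSO. Absorbance was read at 550 nm. IC50 is the concentration that cut cell growth by 50%. Values are the mean of two to three separate experiments, each in triplicate.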

[1] = (§2) Cytotoxicity against human Hep3B cells after 3 days by MTT assay; type: functional, cell-based, Hep 3B2; settings: 72 h; method in brief: as §1
A549 = test: Cytotoxicity against human A549 cells after 3 days by MTT assay; type: functional, cell-based; settings: for pIC50: A549, 72 h; method in brief: as §1
MDA-MB-231 = test: Cytotoxicity against human MDA-MB-231 cells after 3 days by MTT assay; type: functional, cell-based; settings: for pIC50: MDA-MB-231, 72 h; method in brief: as §1
MCF7 = test: Cytotoxicity against human MCF7 cells after 3 days by MTT assay; type: functional, cell-based; settings: for pIC50: MCF7, 72 h; method in brief: as §1
Platelet [2] = test: Inhibition of collagen-induced human platelet aggregation by light transmission aggregometer; type: functional, cell-based
Method in brief: (§3)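 Human platelet suspension was preincubated with DMSO or compound at 37 °C for 3 min, stirring at 1200 rpm, before the activator was added. Aggregation was followed turbidimetrically in a light-transmission aggregometer.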

Platelet [3] = test: Inhibition of thrombin-induced human platelet aggregation by light transmission aggregometer; type: functional, cell-based; method in brief: as §3
Hep 3B2 = test: as §2; type: functional, cell-based; method in brief: as §1

SMILES	pIC50 (HepG2)	pIC50 [1]	pIC50 (A549)	pIC50 (MDA-MB-231)	pIC50 (MCF7)	pIC50 (Platelet [2])	pIC50 (Platelet [3])	Activity (Platelet [2])	Activity (Platelet [3])	Activity (HepG2)	Activity (Hep 3B2)	Activity (A549)	Activity (MDA-MB-231)	Activity (MCF7)
C=C1C(=O)O[C@H]2/C=C(\C)C[C@@H]3C=C(CC[C@H]4O[C@@]4(C)CC[C@H]12)C(=O)O3	5.00	5.03	5.06	< 5.00	< 5.00	< 4.00	5.32							
C=C1CC[C@H]2C(=C)C(=O)O[C@@H]2/C=C(\C)C[C@H]2C=C(CCC1=O)C(=O)O2	5.00	< 5.00	< 5.00	5.01	< 5.00			inactive	inactive					
CC(=O)Oc1ccccc1C(=O)O [ASPIRIN]						3.81	< 4.00							
C=C1C(=O)O[C@H]2/C=C(\C)C[C@@H]3C=C(C/C=C/[C@@](C)(OO)CC[C@H]12)C(=O)O3						< 4.00	4.92			inactive	inactive	inactive	inactive	inactive
C=C1C(=O)O[C@H]2/C=C(\C)C[C@@H]3C=C(C/C=C/[C@@](C)(O)CC[C@H]12)C(=O)O3	5.00	< 5.00	5.00	< 5.00	< 5.00	< 4.00	4.70							
C=C1CC[C@@H]2C(=C)C(=O)O[C@H]2/C=C(\C)C[C@@H]2C=C(CC[C@H]1O)C(=O)O2						4.38	< 4.00			inactive	inactive	inactive	inactive	inactive
COc1cccc2c1C(=O)c1c(O)c3c(c(O)c1C2=O)C[C@@](O)(C(=O)CO)C[C@@H]3O[C@H]1C[C@H](N)[C@H](O)[C@H](C)O1 [DOXORUBICIN]	6.09	6.32	6.40	7.15										
C=C1C(=O)O[C@H]2/C=C(\C)C[C@@H]3C=C(CC[C@@H](OO)C(=C)CC[C@H]12)C(=O)O3								inactive	inactive	inactive	inactive	inactive	inactive	inactive
C=C1C(=O)O[C@H]2/C=C(\C)C[C@@H]3C=C(CC/C=C(\C)CC[C@H]12)C(=O)O3	5.00	5.13	5.02	5.02	5.02	4.71	< 4.00							
